Source: PubChem BioAssay (several laboratories)
CHT allo act: allosteric activators of human choline transporter CHT. Q9GZV3. B-score at 10 µM. 0.49% of 310,000 active. CHT-expressing cells, membrane potential dye, choline EC20; hits give high values; LV-AA mutant CHT in HEK293 cells;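 active = initial fluorescence not abnormally high and integrated response B-score, plate-corrected, over 3 SD above library mean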
CHT inh: inhibitors of human choline transporter CHT; B-score at 10 µM; Q9GZV3; 0.86% of 310,000 active; CHT-expressing cells, membrane potential dye, choline response; hits give low values;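 active = B-score over 3 SD under the library average, and starting fluorescence ratio not unusually high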;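 also: choline stimulus applied at its EC90 after an EC20 pre-addition; B-score computed on integrated fluorescence ratio after choline addition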
TNAP inh hiacc: inhibitors of human TNAP at high phosphate acceptor concentration; P05186; purified TNAP, CDP-star luminescence, 1 M DEA; inhibition, % at 20 µM; 0.03% of 200,000 active; AID 1135;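 active = over 50% inhibition of tissue-nonspecific alkaline phosphatase at 20 µM in the single-dose screen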;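 also: plate controls were DMSO wells for no effect and EDTA-quenched wells as full inhibition for full effect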
Target sequence (P05186 whole entry, looked up): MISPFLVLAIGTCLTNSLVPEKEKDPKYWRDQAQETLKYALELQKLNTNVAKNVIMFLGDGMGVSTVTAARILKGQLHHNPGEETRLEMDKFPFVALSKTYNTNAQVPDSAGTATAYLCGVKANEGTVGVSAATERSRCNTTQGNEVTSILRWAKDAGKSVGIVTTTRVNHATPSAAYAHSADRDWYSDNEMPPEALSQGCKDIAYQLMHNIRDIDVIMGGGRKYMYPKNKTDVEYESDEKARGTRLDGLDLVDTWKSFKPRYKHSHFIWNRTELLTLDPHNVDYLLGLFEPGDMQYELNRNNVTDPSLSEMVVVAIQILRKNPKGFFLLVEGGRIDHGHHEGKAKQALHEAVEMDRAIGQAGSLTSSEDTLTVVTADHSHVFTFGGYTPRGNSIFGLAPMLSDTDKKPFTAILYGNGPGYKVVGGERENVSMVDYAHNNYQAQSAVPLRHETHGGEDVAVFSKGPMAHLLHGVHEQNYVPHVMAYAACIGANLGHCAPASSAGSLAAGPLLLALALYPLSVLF
TNAP inh no acc: blocks human TNAP activity with no phosphate acceptor present | inhibition, % at 20 µM | purified TNAP, CDP-star luminescence, 30 min | P05186 | 0.26% of 200,000 active;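 active = tissue-nonspecific alkaline phosphatase inhibition above about 50% at 20 µM in the single-dose screen, limit read from the data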;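 also: 0% = DMSO negative control and 100% = EDTA positive control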
ABCB6 inh MLPCN: inhibitors of human ABC transporter ABCB6; K562-ABCB6 porphyrin accumulation, flow cytometry, 1 h; hits give low values; fluorescence ratio to DMSO, % at 10 µM; Q9NP58; 0.19% of 360,000 active; AID 602162;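 active = fluorescence ratio to DMSO below 75%, the collection mean minus 3 SD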;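 also: signal is porphyrin accumulated inside mitochondria; 100% equals median channel fluorescence of DMSO control wells; lower ratio means ABCB6 inhibition with less porphyrin fluorescence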
TNAP act hi DEA: TNAP (human) activation, high acceptor; AID 1136; 200,000 tested, under 10 active; P05186; activation factor at 20 µM; purified TNAP, CDP-star luminescence, 1 M DEA, 30 min; hits give high values; 0 = EDTA background, 1 = DMSO-only activity;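 active = activation factor at least 2 at 20 µM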
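Dosing: 20 µM single point. System: human TNAP. Amount: TNAP 1/800 final. Incubation: 30 min, room temperature. Read-out: TNAP activation factor scaled between EDTA and DMSO control wells. Signal: luminescence from CDP-star hydrolysis. Medium: 1 M DEA, pH 9.8, Mg2+, Zn2+. Control set: EDTA negative control, DMSO positive control.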
Numbers without * were called inactive; i = inactive; / = no result shown; ! = a repeat was not active. Shown are actives, neighbours in structure and some others; about 1.4% of the full set was active somewhere.

SMILES	CHT allo act	CHT inh	TNAP inh hiacc	TNAP inh no acc	ABCB6 inh MLPCN	TNAP act hi DEA
Cc1[nH]c(=O)c(C#N)c(C)c1CCC(=O)NCc1ccc(Cl)cc1	i	i	/	/	104	/
Cc1ccc(S(=O)(=O)N2CCN(CC(=O)N(CC(C)C)c3c(N)n(CC(C)C)c(=O)[nH]c3=O)CC2)c(C)c1	i	i	-5	-4	104	1.1
O=C(Nc1ccccn1)C1CCN(S(=O)(=O)c2ccc3ccccc3c2)CC1	/	/	/	/	96	/
S=c1[nH]nc(-c2ccco2)n1/N=C/c1cccc(Cl)c1	i	i	/	/	93	/
COc1ccc(NC(=O)CSc2ccc(C)cc2)cc1	i	i	-3	-6	103	1
CCC(=O)N(CCC(c1ccccc1)c1ccco1)Cc1cccs1 (configuration not stated)	9.5*	i	-3	-11	93	1
N#CCSc1n[nH]c2nc3c(c(=O)n12)C1(CCCCC1)Cc1ccccc1-3	i	i	/	/	99	/
Oc1ccc(/C=N/NC(=S)Nc2cccnc2)cc1O	i	i	20	78*	95	0.8
Cc1cc(=O)c2cc3nc(-c4cccnc4)oc3c(Br)c2o1	i	i	/	/	/	/
COc1ccc(NC(=S)N2CCC(NC(=O)c3ccc(OC)cc3)CC2)cc1	i	i	/	/	74*	/
COC(=O)c1ccc(Nc2nc(N3CCOCC3)nc(N3CCOCC3)n2)cc1	i	i	/	/	103	/
COCCSc1nc2sc3c(c2c(=O)n1-c1ccccc1)CCN(C)C3	7.5*	i	0	-13	100	1
COc1ccc(-c2[nH]ncc2C=O)cc1	i	i	3	70*	99	1
Cc1ccc(C(=O)N/C(=C\c2ccc([N+](=O)[O-])cc2)C(=O)NCCc2ccccc2)cc1	i	i	-2	-10	71*	1
CC(=O)Nc1ccc(SCC(=O)c2cc(C)n(-c3ccccc3)c2C)cc1	i	i	-3	-12	103	1
CC(C)(O)C#Cc1ccc(C(=O)NCc2ccccc2F)cc1	i	i	-4	-8	101	1
O=C(/C=C/c1ccc(Cl)cc1)N1CCOCC1	i	i	/	/	100	/
CCOC(CCNC(=O)c1cc(-c2cccs2)nc2ccccc12)OCC	i	i	/	/	95	/
O=C(O)c1ccccc1C(=O)N1N=C2/C(=C/c3cccc([N+](=O)[O-])c3)CCCC2C1c1cccc([N+](=O)[O-])c1 (configuration not stated)	i	i	3	79*	92	1
O=C1/C(=C/c2ccc(O)cc2)SC(=S)N1Cc1cccnc1	i	i	63*	11	113	0.4
CCN(c1ccccc1)S(=O)(=O)c1ccc(NC(=O)c2nc(S(C)(=O)=O)ncc2Cl)cc1	i	i	/	/	37*	/
O=C(CCN1CCc2ccccc2C(c2ccccc2)C1)c1ccc2c(c1)OCCO2 (configuration not stated)	i	-8.9*	1	-11	97	1
Cc1onc(-c2ccccc2)c1C(=O)NNC(=O)c1ccccc1	/	/	/	/	99	/
Cc1[nH]nc2c1C(=O)CC(C)(C)C2	i	i	-1	55*	92	1
O=c1cc(-c2ccc([N+](=O)[O-])cc2)nc2cc(-c3ccc(Cl)cc3)[nH]n12	i	i	3	51*	/	1
SMILES	CHT allo act	CHT inh	TNAP inh hiacc	TNAP inh no acc	ABCB6 inh MLPCN	TNAP act hi DEA
N#Cc1ccc(CC(C(=O)O)N2Cc3ccccc3C2=O)cc1 (configuration not stated)	i	i	/	/	96	/
CC(c1ccccc1)n1c(-c2ccccc2F)n[nH]c1=S (configuration not stated)	i	i	/	/	96	/
COC(=O)C1=C(C)Nc2[nH]c(=S)[nH]c(=O)c2C1c1ccc(O)cc1 (configuration not stated)	i	i	/	/	104	/
CN(CCc1ccccn1)C(=O)CCC1CCCN(C(=O)c2n[nH]c3c2CCCC3)C1 (configuration not stated)	i	i	-4	70*	97	1
CCOc1ccc(-n2c(-c3ccc(Cl)cc3)c[n+]3c2SCC3)cc1	i	i	-3	-14	97	1
COc1ccc(OC)c(S(=O)(=O)NCc2ccccc2)c1	i	i	-6	-18	68*	1.1
CCCC[n+]1ccn(-c2nc3ccccc3nc2[N-]S(=O)(=O)c2cccs2)c1	i	i	/	/	90	/
O=C1C2CC=CCC2C(=O)N1c1n[nH]c(Cc2ccccc2)n1 (configuration not stated)	i	i	2	96*	100	1
O=C(c1cc(-c2ccccc2)n[nH]1)N1CCc2c([nH]c3ccccc23)C1c1ccccn1 (configuration not stated)	i	i	-3	62*	105	1
Cc1ccc2c(CC(=O)N3CCN(c4ccccc4)CC3)coc2c1	i	i	1	-4	100	1
CSc1nc(-c2ccccc2)nn1C(=O)c1ccccc1	i	i	0	56*	91	1
O=C(NNC(=O)c1ccccc1C(=O)O)c1ccc(-c2ccccc2)cc1	i	-6.7*	-7	-34	/	1.1
Cc1nc(C(F)(F)F)ccc1C(=O)N1CCC1(C)C(=O)NCc1ccc(Cl)cc1 (configuration not stated)	/	/	/	/	96	/
O=C1NC(=Nc2ccccc2)S/C1=C\C=C\c1ccco1	i	i	9	56*	99	0.9
O=C(COC(=O)/C=C/c1cccc(F)c1)Nc1cccc(S(=O)(=O)NC2=NCCCCC2)c1	/	/	/	/	95	/
COc1ccc(C(CC(=O)Nc2ccc(F)cc2)c2ccccc2)cc1 (configuration not stated)	i	i	-7	-20	101	1.1
Cc1noc(/C=C/c2ccco2)c1S(=O)(=O)N1CCC(C(=O)N2CCc3ccccc3C2)CC1	i	i	1	4	101	1
CCCc1cc(NCCCn2ccnc2)n2nc(C)c(-c3ccccc3)c2n1	i	-7.1*	/	/	98	/
CCC1CCCCN1CCCNC(=O)c1ccc2c(c1)c(C)c(C)n2CC (configuration not stated)	i	i	/	/	109	/
C/C(=N\Nc1c([N+](=O)[O-])c(C)nn1C)c1ccc(F)cc1F	i	i	7	2	98	0.9
CCOc1cc(/C=C2\SC(=S)N(NC(=O)c3cccnc3)C2=O)ccc1O	i	i	51*	49	259	0.5
COc1ccccc1N1CCN(C(=O)CSc2nc3ncnc(N)c3[nH]2)CC1	i	i	-6	60*	102	1.1
Cc1ccc(NC(=O)CC(O)(C(F)(F)F)C(F)(F)F)c(Br)c1	i	-5.2*	2	-3	99	1
